According to ChEMBL document CHEMBL4251569, “Camptothecin-psammaplin A hybrids as topoisomerase I and HDAC dual-action inhibitors” (Eur J Med Chem, 2018):

Legend:
DU-145 = test: cells; type: functional, cell-based; details: Homo sapiens, DU-145, 72 h
HeLa = test: cells; type: functional, cell-based; details: Homo sapiens, 72 h
A2780 = test: cells; type: functional, cell-based; details: Homo sapiens, A2780, 72 h
cells = type: functional, cell-based; details: Homo sapiens, A2780/DX, 72 h
NCI-H460 = test: cells; type: functional, cell-based; details: Homo sapiens, NCI-H460, 72 h
HepG2 = test: Antiproliferative activity against human HepG2 cells after 72 hrs by SRB assay; type: functional, cell-based; details: HepG2, 72 h
CAPAN-1 = test: cells; type: functional, cell-based; details: Homo sapiens, CAPAN-1, 72 h
HT-29 = test: Antiproliferative activity against human HT-29 cells after 72 hrs by SRB assay; type: functional, cell-based; details: HT-29, 72 h
A-431 = test: cells; type: functional, cell-based; details: Homo sapiens, A-431, 72 h
[1] = target: Protein deacetylase HDAC6 (Homo sapiens, UniProt Q9UBN7); test: Inhibition of HDAC6 (unknown origin) using RHKK(Ac)AMC as substrate after 1 to 2 hrs by fluorescence assay
Histone deacetylase 4 = Histone deacetylase 4 (Homo sapiens, UniProt P56524); test: Inhibition of HDAC4 (unknown origin) using fluorogenic substrate after 1 to 2 hrs by fluorescence assay
How it was run: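 Purified HDAC4 preincubated with compound (10 concentrations from 10 µM, triplicate, final 1% DMSO) in 50 mM Tris-HCl pH 8.0, 137 mM NaCl, 2.7 mM KCl, 1 mM MgCl2, 1 mg/ml BSA. Class 2a trifluoroacetyl-lysine fluorogenic substrate added and incubated 1–2 h at 30 °C. Developer with TMP269 stops the reaction; fluorescence read at ex 360/em 460 at plateau. Activity is relative to DMSO, and IC50 comes from a sigmoidal fit.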

Histone deacetylase 1 = Histone deacetylase 1 (Homo sapiens, UniProt Q13547); test: Inhibition of HDAC1 (unknown origin) using RHKK(Ac)AMC as substrate after 1 to 2 hrs by fluorescence assay
Histone deacetylase 2 = Histone deacetylase 2 (Homo sapiens, UniProt Q92769); test: Inhibition of HDAC2 (unknown origin) using RHKK(Ac)AMC as substrate after 1 to 2 hrs by fluorescence assay
[2] = target: Polyamine deacetylase HDAC10 (Homo sapiens, UniProt Q969S8); test: Inhibition of HDAC10 (unknown origin) using RHKK(Ac)AMC as substrate after 1 to 2 hrs by fluorescence assay
Polyamine deacetylase HDAC10, sequence (Q969S8 whole entry): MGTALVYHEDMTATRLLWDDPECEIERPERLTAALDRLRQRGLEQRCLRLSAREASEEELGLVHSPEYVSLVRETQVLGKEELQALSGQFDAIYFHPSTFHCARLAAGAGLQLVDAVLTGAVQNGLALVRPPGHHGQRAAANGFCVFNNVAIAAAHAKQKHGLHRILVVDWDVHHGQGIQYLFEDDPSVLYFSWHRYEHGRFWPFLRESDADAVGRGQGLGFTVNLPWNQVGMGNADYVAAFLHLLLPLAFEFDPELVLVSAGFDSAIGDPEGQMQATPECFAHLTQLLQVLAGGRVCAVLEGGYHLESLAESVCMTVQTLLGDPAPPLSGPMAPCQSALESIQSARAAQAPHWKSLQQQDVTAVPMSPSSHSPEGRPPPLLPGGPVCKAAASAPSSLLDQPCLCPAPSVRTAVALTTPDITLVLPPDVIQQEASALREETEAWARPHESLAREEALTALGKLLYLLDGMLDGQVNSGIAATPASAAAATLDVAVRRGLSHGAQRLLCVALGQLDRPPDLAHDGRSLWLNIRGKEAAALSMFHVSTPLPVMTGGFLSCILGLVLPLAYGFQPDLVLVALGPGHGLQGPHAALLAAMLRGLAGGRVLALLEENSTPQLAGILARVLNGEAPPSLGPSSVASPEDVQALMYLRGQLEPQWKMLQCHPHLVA

Histone deacetylase 4, sequence (P56524 whole entry): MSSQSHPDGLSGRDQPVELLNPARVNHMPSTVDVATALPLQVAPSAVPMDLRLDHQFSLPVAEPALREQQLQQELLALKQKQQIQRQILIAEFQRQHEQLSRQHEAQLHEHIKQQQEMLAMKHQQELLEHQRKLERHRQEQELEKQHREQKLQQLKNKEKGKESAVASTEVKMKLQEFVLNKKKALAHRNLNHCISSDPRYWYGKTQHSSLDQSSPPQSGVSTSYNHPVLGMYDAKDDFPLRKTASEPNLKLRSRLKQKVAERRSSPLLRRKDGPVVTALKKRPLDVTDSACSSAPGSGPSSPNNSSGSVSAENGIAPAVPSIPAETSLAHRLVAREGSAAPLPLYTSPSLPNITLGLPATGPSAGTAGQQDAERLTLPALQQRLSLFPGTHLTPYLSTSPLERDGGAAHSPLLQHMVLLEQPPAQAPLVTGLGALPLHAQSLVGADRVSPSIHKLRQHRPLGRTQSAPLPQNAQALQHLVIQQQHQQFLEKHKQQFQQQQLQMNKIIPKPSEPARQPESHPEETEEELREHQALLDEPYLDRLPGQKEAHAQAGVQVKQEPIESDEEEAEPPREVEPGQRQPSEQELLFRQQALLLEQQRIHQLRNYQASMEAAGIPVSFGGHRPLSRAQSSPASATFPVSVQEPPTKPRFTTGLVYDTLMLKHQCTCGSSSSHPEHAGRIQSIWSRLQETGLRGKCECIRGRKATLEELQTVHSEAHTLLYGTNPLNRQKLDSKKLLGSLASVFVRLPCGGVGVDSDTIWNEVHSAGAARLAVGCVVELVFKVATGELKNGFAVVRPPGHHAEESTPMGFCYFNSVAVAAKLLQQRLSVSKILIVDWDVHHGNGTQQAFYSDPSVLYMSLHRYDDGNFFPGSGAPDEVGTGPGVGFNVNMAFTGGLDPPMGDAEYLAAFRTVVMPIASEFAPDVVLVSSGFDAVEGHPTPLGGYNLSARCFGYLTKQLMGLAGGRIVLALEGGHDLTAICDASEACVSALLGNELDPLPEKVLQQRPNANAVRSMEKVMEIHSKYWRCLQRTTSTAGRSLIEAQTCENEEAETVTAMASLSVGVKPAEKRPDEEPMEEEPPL
Histone deacetylase 2, sequence (Q92769 whole entry): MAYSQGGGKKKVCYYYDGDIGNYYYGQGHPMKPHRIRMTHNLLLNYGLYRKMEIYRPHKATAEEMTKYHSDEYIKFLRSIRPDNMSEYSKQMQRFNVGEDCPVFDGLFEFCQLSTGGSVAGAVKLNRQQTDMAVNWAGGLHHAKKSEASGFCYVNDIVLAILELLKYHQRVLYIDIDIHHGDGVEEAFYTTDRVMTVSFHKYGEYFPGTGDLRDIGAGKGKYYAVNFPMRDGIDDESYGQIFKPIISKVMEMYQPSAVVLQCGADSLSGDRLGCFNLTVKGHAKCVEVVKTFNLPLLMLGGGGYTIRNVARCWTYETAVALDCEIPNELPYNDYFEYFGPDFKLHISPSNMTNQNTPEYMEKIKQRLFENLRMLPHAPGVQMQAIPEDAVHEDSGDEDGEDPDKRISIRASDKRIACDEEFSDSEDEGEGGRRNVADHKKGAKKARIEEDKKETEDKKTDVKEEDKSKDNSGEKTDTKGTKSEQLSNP
Protein deacetylase HDAC6, sequence (Q9UBN7 whole entry): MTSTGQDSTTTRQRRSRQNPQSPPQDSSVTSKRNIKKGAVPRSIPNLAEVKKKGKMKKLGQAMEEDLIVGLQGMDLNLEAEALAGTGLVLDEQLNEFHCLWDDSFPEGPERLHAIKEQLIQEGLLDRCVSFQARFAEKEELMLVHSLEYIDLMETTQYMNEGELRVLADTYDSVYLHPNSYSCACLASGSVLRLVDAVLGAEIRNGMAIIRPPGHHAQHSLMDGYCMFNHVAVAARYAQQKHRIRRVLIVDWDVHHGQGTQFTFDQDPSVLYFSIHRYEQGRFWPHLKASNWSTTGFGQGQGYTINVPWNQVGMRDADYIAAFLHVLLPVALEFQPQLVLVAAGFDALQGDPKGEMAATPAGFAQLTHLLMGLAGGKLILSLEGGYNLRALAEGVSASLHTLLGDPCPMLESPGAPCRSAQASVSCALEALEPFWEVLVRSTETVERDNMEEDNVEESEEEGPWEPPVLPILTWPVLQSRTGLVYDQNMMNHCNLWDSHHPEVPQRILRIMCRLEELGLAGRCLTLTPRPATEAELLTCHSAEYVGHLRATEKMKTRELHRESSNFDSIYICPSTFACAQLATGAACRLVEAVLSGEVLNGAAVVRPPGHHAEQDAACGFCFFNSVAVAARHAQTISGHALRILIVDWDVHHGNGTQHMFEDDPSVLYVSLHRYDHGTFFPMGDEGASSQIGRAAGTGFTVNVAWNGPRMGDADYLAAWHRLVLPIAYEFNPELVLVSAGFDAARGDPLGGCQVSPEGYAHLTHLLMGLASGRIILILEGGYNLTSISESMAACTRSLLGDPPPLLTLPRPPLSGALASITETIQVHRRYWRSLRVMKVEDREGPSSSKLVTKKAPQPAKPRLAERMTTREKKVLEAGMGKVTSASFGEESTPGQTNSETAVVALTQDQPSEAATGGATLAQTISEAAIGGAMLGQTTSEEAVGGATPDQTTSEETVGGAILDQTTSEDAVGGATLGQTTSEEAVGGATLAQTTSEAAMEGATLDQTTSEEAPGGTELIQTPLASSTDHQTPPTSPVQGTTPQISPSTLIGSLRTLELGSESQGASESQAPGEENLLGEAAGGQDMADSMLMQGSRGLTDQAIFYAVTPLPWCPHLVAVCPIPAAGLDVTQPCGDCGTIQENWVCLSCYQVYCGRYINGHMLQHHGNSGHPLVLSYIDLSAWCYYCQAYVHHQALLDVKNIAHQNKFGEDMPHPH
Histone deacetylase 1, sequence (Q13547 whole entry): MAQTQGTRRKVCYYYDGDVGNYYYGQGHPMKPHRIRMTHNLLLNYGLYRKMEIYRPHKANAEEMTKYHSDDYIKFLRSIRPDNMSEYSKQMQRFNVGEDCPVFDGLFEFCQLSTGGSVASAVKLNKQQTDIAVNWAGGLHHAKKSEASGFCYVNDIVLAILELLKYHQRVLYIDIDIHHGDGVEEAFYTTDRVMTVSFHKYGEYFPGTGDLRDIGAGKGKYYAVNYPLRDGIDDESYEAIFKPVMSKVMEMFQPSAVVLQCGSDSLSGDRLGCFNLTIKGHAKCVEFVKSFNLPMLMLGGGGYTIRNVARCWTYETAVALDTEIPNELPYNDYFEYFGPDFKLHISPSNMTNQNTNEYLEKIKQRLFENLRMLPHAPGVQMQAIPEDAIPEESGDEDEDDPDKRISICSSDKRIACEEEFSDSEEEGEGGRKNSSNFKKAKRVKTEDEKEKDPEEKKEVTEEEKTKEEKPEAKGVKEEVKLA

Row | Compound | IC50 (DU-145) [nM] | IC50 (HeLa) [nM] | IC50 (A2780) [nM] | IC50 (cells) [nM] | IC50 (NCI-H460) [nM] | IC50 (HepG2) [nM] | IC50 (CAPAN-1) [nM] | IC50 (HT-29) [nM] | IC50 (A-431) [nM] | IC50 [1] [nM] | IC50 (Histone deacetylase 4) | IC50 (Histone deacetylase 1) [nM] | IC50 (Histone deacetylase 2) [nM] | IC50 [2] [nM]
1 | CC[C@@]1(O)C(=O)OCc2c1cc1n(c2=O)Cc2c-1nc1ccccc1c2/C=N/OCCCCCC(=O)NCCSSCCNC(=O)/C(Cc1ccc(O)cc1)=N\O | 190 | 580 | 290 | 1600 | 220 | 610 | 75 | 460 | 310 |  |  |  |  | 
2 | CC[C@@]1(O)C(=O)OCc2c1cc1n(c2=O)Cc2c-1nc1ccc(O)cc1c2/C=N/OCCCCCC(=O)NCCSSCCNC(=O)/C(Cc1ccc(O)c(Br)c1)=N\O |  |  |  |  | 880 |  | 200 |  |  | 1490 | Not Active | 253 | 410 | 9.12
